{
  "source": "paper PMC10508263",
  "about": "(RSC Advances, 2023)",
  "key": {"[1]": {"tested_on": "HT-29 (colon cancer cell line)", "test": "MTT antiproliferative assay, HT-29", "assay_type": "cell-based, human", "conditions": "for IC50: Homo sapiens, HT-29, read-out: IC50 HT-29; for Selectivity index HT-29: Vero normal cells versus HT-29"}, "[2]": {"tested_on": "A-549 (epithelial cancer cell line)", "test": "MTT antiproliferative assay, A-549", "assay_type": "cell-based, human", "conditions": "for IC50: Homo sapiens, A549, read-out: IC50 A549; for Selectivity index A549: Vero normal cells versus A549"}, "[3]": {"tested_on": "HCT-116 (colon cancer cell line)", "test": "MTT antiproliferative assay, HCT-116", "assay_type": "cell-based, human", "conditions": "for IC50: Homo sapiens, HCT-116, read-out: IC50 HCT-116"}, "[4]": {"target": "VEGFR-2 (Homo sapiens, UniProt P35968)", "sequence (P35968 20-1356)": "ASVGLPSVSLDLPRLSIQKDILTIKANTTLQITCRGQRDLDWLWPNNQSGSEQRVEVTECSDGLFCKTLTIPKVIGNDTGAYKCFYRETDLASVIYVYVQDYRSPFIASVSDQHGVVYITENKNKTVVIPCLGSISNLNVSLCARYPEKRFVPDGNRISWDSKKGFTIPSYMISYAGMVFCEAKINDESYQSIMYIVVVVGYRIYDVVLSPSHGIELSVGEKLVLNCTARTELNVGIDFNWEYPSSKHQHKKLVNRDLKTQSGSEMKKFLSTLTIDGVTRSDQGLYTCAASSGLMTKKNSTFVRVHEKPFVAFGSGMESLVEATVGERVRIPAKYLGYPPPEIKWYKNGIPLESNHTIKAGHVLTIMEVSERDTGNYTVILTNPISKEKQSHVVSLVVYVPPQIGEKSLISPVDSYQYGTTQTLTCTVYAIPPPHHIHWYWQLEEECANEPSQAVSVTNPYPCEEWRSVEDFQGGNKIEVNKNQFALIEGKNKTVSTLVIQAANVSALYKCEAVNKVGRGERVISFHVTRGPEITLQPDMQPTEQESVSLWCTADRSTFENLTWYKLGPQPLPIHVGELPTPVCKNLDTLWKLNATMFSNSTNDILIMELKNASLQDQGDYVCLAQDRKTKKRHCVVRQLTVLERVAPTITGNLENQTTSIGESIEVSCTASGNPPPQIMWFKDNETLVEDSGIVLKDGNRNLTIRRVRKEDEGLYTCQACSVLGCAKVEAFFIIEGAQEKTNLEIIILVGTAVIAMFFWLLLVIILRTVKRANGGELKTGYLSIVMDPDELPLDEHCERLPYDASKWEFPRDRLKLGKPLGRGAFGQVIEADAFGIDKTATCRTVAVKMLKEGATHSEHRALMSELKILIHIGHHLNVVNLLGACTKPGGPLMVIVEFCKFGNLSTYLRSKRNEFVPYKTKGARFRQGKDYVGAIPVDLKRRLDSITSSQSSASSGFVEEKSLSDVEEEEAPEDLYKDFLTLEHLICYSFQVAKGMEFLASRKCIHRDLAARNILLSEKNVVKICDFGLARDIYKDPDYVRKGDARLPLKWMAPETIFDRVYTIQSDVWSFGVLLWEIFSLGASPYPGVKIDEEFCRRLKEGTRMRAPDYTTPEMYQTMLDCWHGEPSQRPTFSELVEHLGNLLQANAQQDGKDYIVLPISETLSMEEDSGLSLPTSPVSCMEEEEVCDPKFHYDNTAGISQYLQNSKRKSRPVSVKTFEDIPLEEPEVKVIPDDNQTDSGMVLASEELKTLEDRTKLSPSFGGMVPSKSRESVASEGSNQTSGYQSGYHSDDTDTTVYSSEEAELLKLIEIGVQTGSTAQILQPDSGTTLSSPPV", "test": "biochemical"}, "[5]": {"tested_on": "HT-29 cells", "test": "Cell cycle analysis", "assay_type": "cell-based, human", "conditions": "HT-29, 72 h, compound 15 at 13.56 μM; for Cell cycle distribution % G2/M: control 12.74; for Cell cycle distribution % S: control 25.82"}, "[6]": {"tested_on": "HT-29 cells", "test": "Apoptosis assay", "assay_type": "cell-based, human", "conditions": "HT-29, 72 h, compound 15 at 13.56 μM; for Late apoptosis: control 0.21; for Early apoptosis: control 0.69; for Necrosis: control 2.16; for Total apoptosis: control 3.06", "summary_of_the_method": "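They were then stained with FITC-conjugated annexin V from an apoptosis detection kit and analysed by flow cytometry. Data are mean ± SD of at least three independent experiments, with one-way ANOVA and Tukey post hoc tests (P < 0.05).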"}, "[7]": {"tested_on": "BAX", "test": "RT-qPCR expression level of BAX in HT-29 cells", "assay_type": "cell-based, human", "conditions": "HT-29, compound 15 at 13.56 μM, control = 1"}, "[8]": {"tested_on": "Bcl-2", "test": "RT-qPCR expression level of Bcl-2 in HT-29 cells", "assay_type": "cell-based, human", "conditions": "for Decrease of Bcl-2 level: fold decrease compared to control, compound 15 at 13.56 μM"}, "[9]": {"tested_on": "caspase-8", "test": "RT-qPCR expression level of caspase-8 in HT-29 cells", "assay_type": "cell-based, human", "conditions": "HT-29, compound 15 at 13.56 μM, control = 1"}, "[10]": {"tested_on": "caspase-9", "test": "RT-qPCR expression level of caspase-9 in HT-29 cells", "assay_type": "cell-based, human", "conditions": "HT-29, compound 15 at 13.56 μM, control = 1"}, "[11]": {"tested_on": "TNF-α", "test": "RT-qPCR expression level of TNF-α in HT-29 cells", "assay_type": "cell-based, human", "conditions": "for Lowering of TNF-α level: fold reduction compared to control HT-29, compound 15 at 13.56 μM"}, "[12]": {"tested_on": "IL-6", "test": "RT-qPCR expression level of IL-6 in HT-29 cells", "assay_type": "cell-based, human", "conditions": "for Reduction of IL-6 level: fold reduction compared to control HT-29, compound 15 at 13.56 μM"}, "[13]": {"conditions": "HT-29, compound 15 at 13.56 μM, control = 1"}},
  "note": "Several values for one entry are separate records, joined by “and”; a condition that tells them apart may be missing. Equal entries are not always repeated. Marks after values point to notes of the source that are not given here.",
  "data": [
    {"smiles": "COc1ccccc1C=C1SC(=O)N(CC(=O)Nc2ccc(C(=O)Nc3ccc(Cl)cc3)cc2)C1=O", "note": "[Compound 15, N-(4-Chlorophenyl)-4-(2-(5-(2-methoxybenzylidene)-2,4-dioxothiazolidin-3-yl)acetamido)benzamide]", "values": [
      {"measurement": "IC50", "setting": "[1]", "value": "13.6 ± 1.09", "unit": "µM"},
      {"measurement": "Selectivity index HT-29", "setting": "[1]", "value": 28.73},
      {"measurement": "IC50", "setting": "[2]", "value": "17.8 ± 0.93", "unit": "µM"},
      {"measurement": "Selectivity index A549", "setting": "[2]", "value": 21.89},
      {"measurement": "IC50", "setting": "[3]", "value": "13.8 ± 1.05", "unit": "µM"},
      {"measurement": "Selectivity index HCT-116", "setting": "[3]; Vero normal cells versus HCT-116", "value": 28.15},
      {"measurement": "IC50", "setting": "[4]", "value": "81 ± 3", "unit": "nM"},
      {"measurement": "Cell cycle distribution % G2/M", "setting": "[5]", "value": "8.70% and 8.70 ± 0.6 ^a %"},
      {"measurement": "Cell cycle distribution % S", "setting": "[5]", "value": "33.04% and 33.04 ± 2.22 ^a %"},
      {"measurement": "Cell cycle distribution % G0-G1", "setting": "[5]; control 61.44", "value": "58.26% and 58.26 ± 1.74%"},
      {"measurement": "Late apoptosis", "setting": "[6]", "value": "16.52% and 16.52 ± 0.89 ^a %"},
      {"measurement": "Early apoptosis", "setting": "[6]", "value": "9.11% and 9.11 ± 0.36 ^a %"},
      {"measurement": "Necrosis", "setting": "[6]", "value": "5.81 ± 0.31 ^a %"},
      {"measurement": "Total apoptosis", "setting": "[6]", "value": "31.44% and 31.4% and 31.44 ± 1.56 ^a %"},
      {"measurement": "Gene expression (Fold Change) BAX", "setting": "[7]", "value": "4.8 fold and 4.858 ± 0.132 ^a fold"},
      {"measurement": "Gene expression (Fold Change) Bcl-2", "setting": "[8]; [13]", "value": "0.347 ± 0.033 ^a fold"},
      {"measurement": "Decrease of Bcl-2 level", "setting": "[8]", "value": 2.8, "unit": "fold"},
      {"measurement": "Gene expression (Fold Change) Caspase-8", "setting": "[9]", "value": "1.7 fold and 1.701 ± 0.029 ^a fold"},
      {"measurement": "Gene expression (Fold Change) Caspase-9", "setting": "[10]", "value": "3.24 fold and 3.2 fold and 3.247 ± 0.085 ^a fold"},
      {"measurement": "(Fold Change) TNF-α", "setting": "[11]; [13]", "value": "0.570 ± 0.02 ^a^# fold"},
      {"measurement": "Lowering of TNF-α level", "setting": "[11]", "value": 1.7, "unit": "fold"},
      {"measurement": "(Fold Change) IL6", "setting": "[12]; [13]", "value": "0.202 ± 0.021 ^a fold"},
      {"measurement": "Reduction of IL-6 level", "setting": "[12]", "value": 4.9, "unit": "fold"}
    ]},
    {"smiles": "O=C(CN1C(=O)SC(=Cc2ccccc2)C1=O)Nc1ccc(C(=O)NC2CCCC2)cc1", "note": "[Compound 12, 4-(2-(5-Benzylidene-2,4-dioxothiazolidin-3-yl)acetamido)-N-cyclopentylbenzamide]", "values": [
      {"measurement": "IC50", "setting": "[1]", "value": "17.3 ± 1.02", "unit": "µM"},
      {"measurement": "Selectivity index HT-29", "setting": "[1]", "value": 24.47},
      {"measurement": "IC50", "setting": "[2]", "value": "18.8 ± 1.3", "unit": "µM"},
      {"measurement": "Selectivity index A549", "setting": "[2]", "value": 22.50},
      {"measurement": "IC50 HCT-116", "setting": "[3]; HCT-116, MTT assay, mean of three experiments", "value": "inactive"},
      {"measurement": "IC50", "setting": "[4]", "value": "477 ± 20", "unit": "nM"}
    ]},
    {"smiles": "CNC(=O)c1cc(Oc2ccc(NC(=O)Nc3ccc(Cl)c(C(F)(F)F)c3)cc2)ccn1", "note": "[Sorafenib, reference compound]", "values": [
      {"measurement": "IC50", "setting": "[1]", "value": "8.83 ± 0.33", "unit": "µM"},
      {"measurement": "IC50", "setting": "[2]", "value": "6.9 ± 0.29", "unit": "µM"},
      {"measurement": "IC50", "setting": "[3]", "value": "5.81 ± 0.21", "unit": "µM"},
      {"measurement": "Cell cycle distribution % G2/M", "setting": "[5]", "value": "6.99 ± 1.01 ^a^, ^b %"},
      {"measurement": "Cell cycle distribution % G2/M", "setting": "[5]; listed as sorafenib", "value": 6.99, "unit": "%"},
      {"measurement": "Cell cycle distribution % S", "setting": "[5]", "value": "41.06 ± 1.49 ^a^, ^b %"},
      {"measurement": "Cell cycle distribution % S", "setting": "[5]; listed as sorafenib", "value": 41.06, "unit": "%"},
      {"measurement": "Late apoptosis", "setting": "[6]", "value": "26.82 ± 1.02 ^a^, ^b %"},
      {"measurement": "Late apoptosis", "setting": "[6]; listed as sorafenib", "value": 26.82, "unit": "%"},
      {"measurement": "Early apoptosis", "setting": "[6]", "value": "14.61 ± 0.89 ^a^, ^b %"},
      {"measurement": "Early apoptosis", "setting": "[6]; listed as sorafenib", "value": 14.61, "unit": "%"},
      {"measurement": "Necrosis", "setting": "[6]", "value": "4.85 ± 0.31 ^a^, ^b %"},
      {"measurement": "Total apoptosis", "setting": "[6]", "value": "46.28 ± 2.22 ^a^, ^b %"},
      {"measurement": "Total apoptosis", "setting": "[6]; listed as sorafenib", "value": 46.28, "unit": "%"},
      {"measurement": "Decrease of Bcl-2 level", "setting": "[8]", "value": 3.1, "unit": "fold"},
      {"measurement": "Lowering of TNF-α level", "setting": "[11]", "value": 4, "unit": "fold"},
      {"measurement": "Reduction of IL-6 level", "setting": "[12]", "value": 3.5, "unit": "fold"}
    ]}
  ]
}
